Consider 11 compounds from ChEMBL document CHEMBL4411267, “Phloroglucinols from the Roots of Garcinia dauphinensis and Their Antiproliferative and Antiplasmodial Activities” (J Nat Prod, 2019).

One assay relates to A2780. Briefly: Antiproliferative activity against human A2780 cells assessed as reduction in cell viability incubated for 48 hrs by Alamar blue assay. The settings on record: A2780, 48 h. In kind it is functional, cell-based. A general note: The colour change of resazurin is a common sign of viable cells or microbes.
A further assay relates to Plasmodium falciparum. Briefly: Antiplasmodial activity against Plasmodium falciparum Dd2 assessed as reduction in parasite viability incubated for 72 hrs by SYBR Green I dye based assay. In kind it is functional, organism-based. The settings on record: Dd2, 72 h. Summed up: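 Ring-stage parasite cultures at 1% parasitemia and 1% hematocrit, exposed to samples for 72 h at 37 °C under 5% CO2/5% O2/90% N2. Viability read by DNA quantitation with SYBR Green I in lysis buffer (0.33 μL dye per mL, 25 μL added). IC50 by nonlinear regression curve fitting; mean ± SD of three independent experiments.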

Assay [1] is described as follows: Selectivity index, ratio of IC50 for antiproliferative activity against human A2780 cells to IC50 for antiplasmodial activity against Plasmodium falciparum Dd2. In kind it is functional.

By IC50 is commonly meant the concentration that gives 50% inhibition.

As for `CCC(C)C(=O)c1c(O)cc(O)c(C/C=C(\C)CCC=C(C)C)c1O` (stereo not drawn), in the assay on A2780, the IC50 was 12.4 µM.

Consider `C=C(C)CCC(Cc1c(O)cc(O)c(C(=O)[C@@H](C)CC)c1O)/C(C)=C/CC=C(C)C` (stereo partly drawn), for which the IC50 in the assay on A2780 is 7 µM; in the assay with Plasmodium falciparum it was 12 µM.

`C=C1[C@@H](Cc2c(O)cc(O)c(C(=O)[C@@H](C)CC)c2O)CCC(C)(C)[C@@H]1CC=C(C)C`: the “Ratio IC50” value in assay [1] was 20. Also, the IC50 in the assay on A2780 was 15.2 µM; in the assay with Plasmodium falciparum, 0.8 µM.

Turning to `CC[C@H](C)C(=O)c1c(O)cc(O)c(CC(CCC(C)(C)O)/C(C)=C/CC=C(C)C)c1O` (stereo partly drawn), in the assay with Plasmodium falciparum, the IC50 was 8.3 µM.

Regarding `CC[C@H](C)C(=O)c1c(O)cc(O)c(CCC(C)(O)CCC=C(C)C)c1O` (stereo partly drawn), the IC50 with A2780 was determined as 6.4 µM; in the assay with Plasmodium falciparum it was 5.4 µM.

Consider `CC[C@H](C)C(=O)c1c(O)cc(O)c(CC2=C(C)[C@@H](CC=C(C)C)C(C)(C)CC2)c1O`, for which the IC50 worked out at 4.5 µM in the assay on A2780 and 4.7 µM in the assay on Plasmodium falciparum.

For the compound `CC(C)=CCC/C(C)=C/Cc1c(O)cc(O)c(C(=O)C(C)C)c1O`, the IC50 in the assay with A2780 is 16.4 µM; in the assay with Plasmodium falciparum, 12.5 µM.

As to `CC[C@H](C)C(=O)c1c(O)cc2c(c1O)C[C@@H]1C(C)(C)CCC[C@@]1(C)O2` (relative stereo), the IC50 with Plasmodium falciparum turned out to be 14.1 µM.

Regarding `C[C@@H]1CC[C@H]2[C@@H](C)C(=O)O[C@@H]3O[C@@]4(C)CC[C@@H]1[C@]32OO4` [ARTEMISININ], the half-inhibitory concentration (IC50) in the assay with Plasmodium falciparum amounted to 0.0085 µM.

Regarding `CC(C)=CCC/C(C)=C/CC/C(C)=C/CC[C@]1(C)CCc2cc(O)cc(C)c2O1` [DELTA-TOCOTRIENOL], the IC50 in the assay on A2780 worked out at 19.7 µM; in the assay with Plasmodium falciparum it was 5.3 µM.

On to `CCC(C)C(=O)c1c(O)cc(O)c2c1O[C@](C)(CCC=C(C)C)[C@@H](O)C2` (stereo partly drawn) [EMPETRIKARINOL B], for which the IC50 in the assay with A2780 is 10 µM.
